The target of experiment [1] is T1, Gonadotropin-releasing hormone receptor (Homo sapiens) (UniProt P30968).
T1 sequence (whole entry): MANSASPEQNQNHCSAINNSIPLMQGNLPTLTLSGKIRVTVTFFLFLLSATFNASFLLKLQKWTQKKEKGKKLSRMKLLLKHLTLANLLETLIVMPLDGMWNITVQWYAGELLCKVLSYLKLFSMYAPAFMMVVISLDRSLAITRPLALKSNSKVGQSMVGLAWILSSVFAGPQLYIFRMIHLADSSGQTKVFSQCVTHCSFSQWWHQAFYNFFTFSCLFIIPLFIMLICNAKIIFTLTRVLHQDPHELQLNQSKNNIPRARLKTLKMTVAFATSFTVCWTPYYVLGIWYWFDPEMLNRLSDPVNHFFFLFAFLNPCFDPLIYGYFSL
In words: Displacement of [125I]triptorelin from human GnRHR expressed in CHO cells at 1 uM. It counts as cell-based. An outline of the steps: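 Single-point displacement at 1 μM test compound. CHO membranes bearing wild-type human GnRHR (20 µg protein) incubated 45 min at 22 °C with [125I]triptorelin (30,000 cpm) in Tris-HCl pH 7.4 containing MgCl2 and BSA. Nonspecific binding taken with 1 µM ganirelix, total binding with buffer. Bound radioligand recovered by filtration and gamma-counted; percent displacement reported.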

Experiment [2] concerns the target T2, Gonadotropin-releasing hormone receptor (Homo sapiens, UniProt P30968).
T2 sequence (P30968 whole entry): T1 sequence (whole entry)
In words: Antagonist activity at human GnRHR expressed in CHO cells after 30 mins by luciferase reporter gene assay. It is filed as functional, cell-based. (In general: A reporter such as luciferase makes a cellular process visible.)

Experiment [3] has as its target T2, Gonadotropin-releasing hormone receptor. Description: Displacement of [125I]triptorelin from human GnRHR expressed in CHO cells. It counts as cell-based. An outline of the steps:
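Membranes from CHO cells expressing wild-type human GnRHR (20 µg protein) incubated with [125I]triptorelin (30,000 cpm) and five competitor concentrations in 50 mM Tris-HCl pH 7.4, 2 mM MgCl2, 0.1% BSA, 45 min at 22 °C. Nonspecific binding defined with 1 µM ganirelix. Filtration, gamma counting. Ki from IC50 via Cheng-Prusoff (Kd 1.1 nM); at least three experiments in duplicate.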
In general terms: In a radioligand displacement assay an active substance lowers the binding of a labelled ligand.

Results on 31 compounds are retold here after ChEMBL document CHEMBL1149590, “Synthesis and evaluation of homo-bivalent GnRHR ligands” (Bioorg Med Chem, 2007).

pIC50, pKi: −log10 of the molar value.

In experiment [1], `CCNC(=O)Nc1ccc(-c2nc3n(Cc4c(F)cccc4F)cc(C(=O)NCc4cn(CCN=[N+]=[N-])nn4)c(=O)n3c2CN(C)Cc2ccccc2)cc1` came in with an Activity of 78%. Moreover, in experiment [2], the pIC50 was less than 5.00.
For the compound `CCNC(=O)Nc1ccc(-c2nc3n(Cc4c(F)cccc4F)cc(C(=O)OCC)c(=O)n3c2CN(CC(=O)NCc2cn(CCn3cc(CNC(=O)CN(Cc4ccccc4)Cc4c(-c5ccc(NC(=O)NCC)cc5)nc5n(Cc6c(F)cccc6F)cc(C(=O)OCC)c(=O)n45)nn3)nn2)Cc2ccccc2)cc1`, the Activity in experiment [1] was determined as 65%. In experiment [2], the pIC50 is 5.72.
Taken in the same sequence, the figures for `CCNC(=O)Nc1ccc(-c2nc3n(Cc4c(F)cccc4F)cc(C(=O)NCc4cn(CCOCCn5cc(CNC(=O)c6cn(Cc7c(F)cccc7F)c7nc(-c8ccc(NC(=O)NCC)cc8)c(CN(C)Cc8ccccc8)n7c6=O)nn5)nn4)c(=O)n3c2CN(C)Cc2ccccc2)cc1` were 64% and less than 5.00.
`C#CCNC(=O)CN(Cc1ccccc1)Cc1c(-c2ccc(NC(=O)NCC)cc2)nc2n(Cc3c(F)cccc3F)cc(C(=O)OCC)c(=O)n12` returned an Activity in experiment [1] of 98%. This compound also showed a pIC50 in experiment [2] of 6.00. The compound further had a pKi in experiment [3] of 8.28.
As to `CCNC(=O)Nc1ccc(-c2nc3n(Cc4c(F)cccc4F)cc(C(=O)OCC)c(=O)n3c2CN(CC(=O)NCc2cn(CCN=[N+]=[N-])nn2)Cc2ccccc2)cc1`, the Activity in experiment [1] came out at 74%. Also, the pIC50 in experiment [2] is 6.14.
For `CCOC(=O)c1cn(Cc2c(F)cccc2F)c2nc(-c3ccc(NC(=O)NCc4cn(CCn5cc(CNC(=O)Nc6ccc(-c7nc8n(Cc9c(F)cccc9F)cc(C(=O)OCC)c(=O)n8c7CN(C)Cc7ccccc7)cc6)nn5)nn4)cc3)c(CN(C)Cc3ccccc3)n2c1=O`, in that order: 68% and 5.72.
`CCOC(=O)c1cn(Cc2c(F)cccc2F)c2nc(-c3ccc(NC(=O)NCc4cn(CCOCCOCCOCCN=[N+]=[N-])nn4)cc3)c(CN(C)Cc3ccccc3)n2c1=O` had an Activity in experiment [1] of 84%. In experiment [2], this compound gave a pIC50 of 5.52.
Taken in the same sequence, the figures for `CCOC(=O)c1cn(Cc2c(F)cccc2F)c2nc(-c3ccc(NC(=O)NCc4cn(CCOCCOCCOCCOCCn5cc(CNC(=O)Nc6ccc(-c7nc8n(Cc9c(F)cccc9F)cc(C(=O)OCC)c(=O)n8c7CN(C)Cc7ccccc7)cc6)nn5)nn4)cc3)c(CN(C)Cc3ccccc3)n2c1=O` were 89% and 5.87.
For `CCNC(=O)Nc1ccc(-c2nc3n(Cc4c(F)cccc4F)cc(C(=O)NCc4cn(CCOCCOCCOCCN=[N+]=[N-])nn4)c(=O)n3c2CN(C)Cc2ccccc2)cc1`, in that order: 69% and less than 5.00.
`CCNC(=O)Nc1ccc(-c2nc3n(Cc4c(F)cccc4F)cc(C(=O)OCC)c(=O)n3c2CN(C)Cc2ccccc2)cc1` returned an Activity in experiment [1] of 99%. In experiment [2], this compound had a pIC50 of 7.15. This compound also gave a pKi in experiment [3] of 8.32.
Consider `CCOC(=O)c1cn(Cc2c(F)cccc2F)c2nc(-c3ccc(NC(=O)NCc4cn(CCOCCOCCOCCOCCN=[N+]=[N-])nn4)cc3)c(CN(C)Cc3ccccc3)n2c1=O`, for which, in experiment [1], the Activity is 90%. In addition, in experiment [2], the pIC50 is 6.17.
Taken in the same sequence, the figures for `CCNC(=O)Nc1ccc(-c2nc3n(Cc4c(F)cccc4F)cc(C(=O)OCC)c(=O)n3c2CN(CC(=O)NCc2cn(CCOCCOCCN=[N+]=[N-])nn2)Cc2ccccc2)cc1` were 83% and 6.33.
For `CCNC(=O)Nc1ccc(-c2nc3n(Cc4c(F)cccc4F)cc(C(=O)OCC)c(=O)n3c2CN(CC(=O)NCc2cn(CCOCCOCCOCCN=[N+]=[N-])nn2)Cc2ccccc2)cc1`, in that order: 76% and 6.14.
Taken in the same sequence, the figures for `CCOC(=O)c1cn(Cc2c(F)cccc2F)c2nc(-c3ccc(NC(=O)NCc4cn(CCOCCN=[N+]=[N-])nn4)cc3)c(CN(C)Cc3ccccc3)n2c1=O` were 85% and 5.44.
In the case of `C#CCNC(=O)c1cn(Cc2c(F)cccc2F)c2nc(-c3ccc(NC(=O)NCC)cc3)c(CN(C)Cc3ccccc3)n2c1=O`, the Activity in experiment [1] came out at 85%. In experiment [2], this compound gave a pIC50 of 5.15. Further, the pKi in experiment [3] was 6.79.
In turn, `CCOC(=O)c1cn(Cc2c(F)cccc2F)c2nc(-c3ccc(NC(=O)NCc4cn(CCOCCOCCN=[N+]=[N-])nn4)cc3)c(CN(C)Cc3ccccc3)n2c1=O` came in with an Activity in experiment [1] of 84%. The pIC50 in experiment [2] was 5.62.
`CCNC(=O)Nc1ccc(-c2nc3n(Cc4c(F)cccc4F)cc(C(=O)OCC)c(=O)n3c2CN(CC(=O)NCc2cn(CCOCCOCCOCCn3cc(CNC(=O)CN(Cc4ccccc4)Cc4c(-c5ccc(NC(=O)NCC)cc5)nc5n(Cc6c(F)cccc6F)cc(C(=O)OCC)c(=O)n45)nn3)nn2)Cc2ccccc2)cc1` showed an Activity in experiment [1] of 71%. Besides, the pIC50 in experiment [2] was 5.88. The same compound showed a pKi in experiment [3] of 7.16.
For `CCNC(=O)Nc1ccc(-c2nc3n(Cc4c(F)cccc4F)cc(C(=O)NCc4cn(CCOCCOCCOCCOCCN=[N+]=[N-])nn4)c(=O)n3c2CN(C)Cc2ccccc2)cc1`, the Activity in experiment [1] amounted to 70%. Moreover, the pIC50 in experiment [2] is less than 5.00.
For `CCOC(=O)c1cn(Cc2c(F)cccc2F)c2nc(-c3ccc(NC(=O)NCc4cn(CCOCCn5cc(CNC(=O)Nc6ccc(-c7nc8n(Cc9c(F)cccc9F)cc(C(=O)OCC)c(=O)n8c7CN(C)Cc7ccccc7)cc6)nn5)nn4)cc3)c(CN(C)Cc3ccccc3)n2c1=O`, in that order: 88% and 5.50.
On to `CCOC(=O)c1cn(Cc2c(F)cccc2F)c2nc(-c3ccc(NC(=O)NCc4cn(CCOCCOCCn5cc(CNC(=O)Nc6ccc(-c7nc8n(Cc9c(F)cccc9F)cc(C(=O)OCC)c(=O)n8c7CN(C)Cc7ccccc7)cc6)nn5)nn4)cc3)c(CN(C)Cc3ccccc3)n2c1=O`, for which the Activity in experiment [1] is 94%. In experiment [2], the pIC50 was 6.02. The pKi in experiment [3] is 7.63.
The compound `CCNC(=O)Nc1ccc(-c2nc3n(Cc4c(F)cccc4F)cc(C(=O)OCC)c(=O)n3c2CN(CC(=O)NCc2cn(CCOCCN=[N+]=[N-])nn2)Cc2ccccc2)cc1` yielded an Activity in experiment [1] of 66%. This compound had a pIC50 in experiment [2] of 6.28.
Regarding `CCOC(=O)c1cn(Cc2c(F)cccc2F)c2nc(-c3ccc(NC(=O)NCc4cn(CCOCCOCCOCCn5cc(CNC(=O)Nc6ccc(-c7nc8n(Cc9c(F)cccc9F)cc(C(=O)OCC)c(=O)n8c7CN(C)Cc7ccccc7)cc6)nn5)nn4)cc3)c(CN(C)Cc3ccccc3)n2c1=O`, in experiment [1], the Activity came to 90%. The same compound gave a pIC50 in experiment [2] of 6.45. For the same compound, the pKi in experiment [3] was 7.53.
`CCNC(=O)Nc1ccc(-c2nc3n(Cc4c(F)cccc4F)cc(C(=O)NCc4cn(CCOCCN=[N+]=[N-])nn4)c(=O)n3c2CN(C)Cc2ccccc2)cc1` displayed an Activity in experiment [1] of 68%. In experiment [2], the pIC50 is less than 5.00.
For `CCNC(=O)Nc1ccc(-c2nc3n(Cc4c(F)cccc4F)cc(C(=O)NCc4cn(CCn5cc(CNC(=O)c6cn(Cc7c(F)cccc7F)c7nc(-c8ccc(NC(=O)NCC)cc8)c(CN(C)Cc8ccccc8)n7c6=O)nn5)nn4)c(=O)n3c2CN(C)Cc2ccccc2)cc1`, in that order: 26% and less than 5.00.
For `CCNC(=O)Nc1ccc(-c2nc3n(Cc4c(F)cccc4F)cc(C(=O)OCC)c(=O)n3c2CN(CC(=O)NCc2cn(CCOCCn3cc(CNC(=O)CN(Cc4ccccc4)Cc4c(-c5ccc(NC(=O)NCC)cc5)nc5n(Cc6c(F)cccc6F)cc(C(=O)OCC)c(=O)n45)nn3)nn2)Cc2ccccc2)cc1`, in that order: 71% and 5.81.
Taken in the same sequence, the figures for `CCNC(=O)Nc1ccc(-c2nc3n(Cc4c(F)cccc4F)cc(C(=O)NCc4cn(CCOCCOCCOCCOCCn5cc(CNC(=O)c6cn(Cc7c(F)cccc7F)c7nc(-c8ccc(NC(=O)NCC)cc8)c(CN(C)Cc8ccccc8)n7c6=O)nn5)nn4)c(=O)n3c2CN(C)Cc2ccccc2)cc1` were 85% and less than 5.00.
Compound `CCOC(=O)c1cn(Cc2c(F)cccc2F)c2nc(-c3ccc(NC(=O)NCc4cn(CCN=[N+]=[N-])nn4)cc3)c(CN(C)Cc3ccccc3)n2c1=O` showed an Activity in experiment [1] of 76%. Further, the pIC50 in experiment [2] was 5.59.
For `CCNC(=O)Nc1ccc(-c2nc3n(Cc4c(F)cccc4F)cc(C(=O)OCC)c(=O)n3c2CN(CC(=O)NCc2cn(CCOCCOCCOCCOCCn3cc(CNC(=O)CN(Cc4ccccc4)Cc4c(-c5ccc(NC(=O)NCC)cc5)nc5n(Cc6c(F)cccc6F)cc(C(=O)OCC)c(=O)n45)nn3)nn2)Cc2ccccc2)cc1`, the Activity in experiment [1] amounted to 89%. The compound further gave a pIC50 in experiment [2] of 6.51. The compound further showed a pKi in experiment [3] of 6.71.
Consider `CCNC(=O)Nc1ccc(-c2nc3n(Cc4c(F)cccc4F)cc(C(=O)NCc4cn(CCOCCOCCOCCn5cc(CNC(=O)c6cn(Cc7c(F)cccc7F)c7nc(-c8ccc(NC(=O)NCC)cc8)c(CN(C)Cc8ccccc8)n7c6=O)nn5)nn4)c(=O)n3c2CN(C)Cc2ccccc2)cc1`, for which, in experiment [1], the Activity stood at 86%. Also, the pIC50 in experiment [2] is less than 5.00.
For `CCNC(=O)Nc1ccc(-c2nc3n(Cc4c(F)cccc4F)cc(C(=O)OCC)c(=O)n3c2CN(CC(=O)NCc2cn(CCOCCOCCOCCOCCN=[N+]=[N-])nn2)Cc2ccccc2)cc1`, in that order: 78% and 6.08.
As to `CCNC(=O)Nc1ccc(-c2nc3n(Cc4c(F)cccc4F)cc(C(=O)NCc4cn(CCOCCOCCN=[N+]=[N-])nn4)c(=O)n3c2CN(C)Cc2ccccc2)cc1`, the Activity in experiment [1] was 81%. Moreover, in experiment [2], the pIC50 was less than 5.00.

Broadly, the pIC50 is the negative decadic logarithm of the IC50, by convention in mol/L. A lower pIC50 goes with a large IC50. The pKi is the negative decadic logarithm of the Ki, by convention in mol/L. A high value points to a low Ki.
